Measured values taken from ChEMBL document CHEMBL1806459, “Discovery of N-(1-ethylpropyl)-[3-methoxy-5-(2-methoxy-4-trifluoromethoxyphenyl)-6-methyl-pyrazin-2-yl]amine 59 (NGD 98-2): an orally active corticotropin releasing factor-1 (CRF-1) receptor antagonist” (J Med Chem, 2011).
Calls of active or inactive are those of the source. The calls are words filed in the database; no cut-off is given here.

Columns and labels:
[1] = Inhibition of KV channel at 4 uM
Procedure, shortened: (§1)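 Selectivity panel of 69 targets, test compound at 4 μM, a level set by aqueous solubility limits; percent inhibition recorded per target.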

[2] = Inhibition of protein kinase C at 4 uM
Procedure, shortened: (§2)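 Single-concentration screen within a 69-target selectivity panel. The test concentration was 4 μM, a level set by the compound's limited aqueous solubility.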

[3] = target: Cholecystokinin receptor type A (Homo sapiens) (UniProt P32238); assay: Inhibition of cholecystokinin CCKA receptor at 4 uM; procedure, shortened: as §2
[4] = target: 5-hydroxytryptamine receptor 7 (Homo sapiens) (UniProt P34969); assay: Inhibition of Serotonin 5HT7 receptor at 4 uM; procedure, shortened: as §2
5-hydroxytryptamine receptor 7 (Homo sapiens), sequence (P34969 whole entry): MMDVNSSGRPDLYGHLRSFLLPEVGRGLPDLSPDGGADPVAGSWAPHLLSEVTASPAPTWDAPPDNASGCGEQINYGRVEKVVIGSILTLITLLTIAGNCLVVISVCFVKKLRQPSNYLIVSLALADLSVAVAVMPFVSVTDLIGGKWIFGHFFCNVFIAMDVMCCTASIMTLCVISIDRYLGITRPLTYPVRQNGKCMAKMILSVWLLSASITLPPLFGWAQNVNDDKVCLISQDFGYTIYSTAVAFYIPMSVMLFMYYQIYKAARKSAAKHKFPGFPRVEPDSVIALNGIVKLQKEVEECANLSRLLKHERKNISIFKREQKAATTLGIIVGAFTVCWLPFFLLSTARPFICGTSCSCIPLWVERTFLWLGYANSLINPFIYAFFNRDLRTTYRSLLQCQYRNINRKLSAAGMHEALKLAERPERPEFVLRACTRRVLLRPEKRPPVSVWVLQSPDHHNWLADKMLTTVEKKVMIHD

[5] = target: Gastrin/cholecystokinin type B receptor (Homo sapiens) (UniProt P32239); assay: Inhibition of cholecystokinin CCKB receptor at 4 uM; procedure, shortened: as §2
[6] = Inhibition of NMDA receptor at 4 uM; procedure, shortened: as §1
[7] = Inhibition of galanin receptor at 4 uM; procedure, shortened: as §2
[8] = Plasma protein binding in human; assay type: ADME, cell-free; details: read-out: PPB (converted)
Procedure, shortened: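 Binding to human plasma protein measured as percent bound.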

[9] = target: Endothelin receptor type B (Homo sapiens) (UniProt P24530); assay: Inhibition of endothelin ETB at 4 uM; procedure, shortened: as §2
Endothelin receptor type B (Homo sapiens), sequence (P24530 whole entry): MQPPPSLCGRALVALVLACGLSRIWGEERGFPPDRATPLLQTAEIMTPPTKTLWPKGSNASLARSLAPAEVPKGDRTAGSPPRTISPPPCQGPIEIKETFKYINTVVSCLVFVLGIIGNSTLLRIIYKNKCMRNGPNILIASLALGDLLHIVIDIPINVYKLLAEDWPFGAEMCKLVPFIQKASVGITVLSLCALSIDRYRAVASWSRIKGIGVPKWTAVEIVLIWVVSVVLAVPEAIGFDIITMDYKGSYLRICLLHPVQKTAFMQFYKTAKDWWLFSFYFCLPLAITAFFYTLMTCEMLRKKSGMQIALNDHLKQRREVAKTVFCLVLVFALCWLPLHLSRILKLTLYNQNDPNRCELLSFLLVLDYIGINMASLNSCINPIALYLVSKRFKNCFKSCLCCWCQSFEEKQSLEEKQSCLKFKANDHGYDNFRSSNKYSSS

[10] = target: Platelet-activating factor receptor (Homo sapiens) (UniProt P25105); assay: Inhibition of Platelet activating factor receptor at 4 uM; procedure, shortened: as §2
[11] = Inhibition of DHP calcium channel at 4 uM; procedure, shortened: as §1
[12] = target: Interleukin-6 (Homo sapiens) (UniProt P05231); assay: Inhibition of IL-6 at 4 uM; procedure, shortened: as §1
[13] = Inhibition of KATP channel at 4 uM; procedure, shortened: as §1
[14] = target: Beta-1 adrenergic receptor (Homo sapiens) (UniProt P08588); assay: Inhibition of adrenergic beta 1 receptor at 4 uM; procedure, shortened: as §2
Beta-1 adrenergic receptor (Homo sapiens), sequence (P08588 whole entry, looked up): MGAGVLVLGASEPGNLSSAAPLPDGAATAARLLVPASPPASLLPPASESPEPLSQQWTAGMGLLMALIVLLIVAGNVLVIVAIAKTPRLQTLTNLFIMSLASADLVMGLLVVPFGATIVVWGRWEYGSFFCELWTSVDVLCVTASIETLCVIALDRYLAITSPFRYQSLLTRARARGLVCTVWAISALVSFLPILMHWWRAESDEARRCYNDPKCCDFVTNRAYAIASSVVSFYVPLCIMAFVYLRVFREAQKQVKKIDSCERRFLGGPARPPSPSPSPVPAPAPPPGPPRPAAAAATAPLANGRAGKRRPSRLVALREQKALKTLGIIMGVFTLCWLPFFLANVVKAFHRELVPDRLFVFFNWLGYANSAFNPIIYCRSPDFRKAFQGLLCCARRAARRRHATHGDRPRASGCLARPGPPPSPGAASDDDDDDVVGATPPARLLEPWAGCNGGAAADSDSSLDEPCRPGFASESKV

[15] = Inhibition of bombesin receptor at 4 uM; procedure, shortened: as §2
[16] = target: Type-1 angiotensin II receptor (Homo sapiens) (UniProt P30556); assay: Inhibition of angiotensin AT1 receptor at 4 uM; procedure, shortened: as §2
Type-1 angiotensin II receptor (Homo sapiens), sequence (P30556 whole entry): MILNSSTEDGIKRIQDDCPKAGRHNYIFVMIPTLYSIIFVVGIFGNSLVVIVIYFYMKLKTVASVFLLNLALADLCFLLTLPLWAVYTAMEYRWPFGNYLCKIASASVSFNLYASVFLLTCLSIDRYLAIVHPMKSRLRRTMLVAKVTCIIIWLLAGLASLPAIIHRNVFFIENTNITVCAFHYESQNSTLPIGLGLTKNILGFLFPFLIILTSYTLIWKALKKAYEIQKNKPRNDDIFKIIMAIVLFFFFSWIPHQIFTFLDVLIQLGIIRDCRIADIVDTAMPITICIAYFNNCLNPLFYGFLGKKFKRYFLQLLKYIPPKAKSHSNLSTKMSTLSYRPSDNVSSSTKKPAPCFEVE

[17] = target: Calcitonin gene-related peptide type 1 receptor (Homo sapiens) (UniProt Q16602); assay: Inhibition of CGRP receptor at 4 uM; procedure, shortened: as §1
Calcitonin gene-related peptide type 1 receptor (Homo sapiens), sequence (Q16602 whole entry): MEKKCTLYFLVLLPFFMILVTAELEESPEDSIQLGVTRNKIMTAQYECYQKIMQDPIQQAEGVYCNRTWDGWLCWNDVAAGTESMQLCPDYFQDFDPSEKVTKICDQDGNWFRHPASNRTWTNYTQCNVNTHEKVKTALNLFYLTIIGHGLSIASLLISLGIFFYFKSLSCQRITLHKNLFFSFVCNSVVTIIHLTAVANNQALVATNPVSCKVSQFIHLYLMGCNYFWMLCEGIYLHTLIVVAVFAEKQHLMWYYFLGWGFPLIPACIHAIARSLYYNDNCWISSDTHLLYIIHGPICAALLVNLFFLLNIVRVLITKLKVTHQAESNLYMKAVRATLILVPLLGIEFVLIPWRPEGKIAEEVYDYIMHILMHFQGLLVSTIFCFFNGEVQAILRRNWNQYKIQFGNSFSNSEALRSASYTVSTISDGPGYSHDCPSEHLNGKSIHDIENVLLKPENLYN

[18] = target: Vasoactive intestinal polypeptide receptor 1 (Homo sapiens) (UniProt P32241); assay: Inhibition of VPAC1 receptor at 4 uM; procedure, shortened: as §2
[19] = Inhibition of Sodium channel site 2 at 4 uM; procedure, shortened: as §2
[20] = Inhibition of adenosine transporter at 4 uM; procedure, shortened: as §2
[21] = target: Adenosine receptor A1 (Homo sapiens) (UniProt P30542); assay: Inhibition of adenosine A1 receptor at 4 uM; procedure, shortened: as §2
[22] = target: T1, Corticotropin-releasing factor receptor 1 (Homo sapiens, UniProt P34998); assay: Inhibition of human CRF-1 receptor expressed in human IMR-32 cells assessed as effect on cAMP production by ELISA in presence of 3 nM CRF; assay type: functional, cell-based
T1 sequence (P34998 whole entry): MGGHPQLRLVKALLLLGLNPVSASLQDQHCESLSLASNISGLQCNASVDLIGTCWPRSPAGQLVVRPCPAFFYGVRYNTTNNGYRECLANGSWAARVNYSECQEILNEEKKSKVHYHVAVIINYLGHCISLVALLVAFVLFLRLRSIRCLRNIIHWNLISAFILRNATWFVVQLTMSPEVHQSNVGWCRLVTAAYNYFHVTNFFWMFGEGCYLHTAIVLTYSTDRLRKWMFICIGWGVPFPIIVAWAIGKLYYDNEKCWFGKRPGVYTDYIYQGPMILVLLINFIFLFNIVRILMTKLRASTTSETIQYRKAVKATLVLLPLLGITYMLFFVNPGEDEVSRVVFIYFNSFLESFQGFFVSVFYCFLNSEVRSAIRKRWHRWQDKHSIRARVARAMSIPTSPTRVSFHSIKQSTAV

[23] = Inhibition of AMPA receptor at 4 uM; procedure, shortened: as §1
Rattus norvegicus [24] = assay: Toxicity in Sprague-Dawley rat assessed as effect on horizontal movement at 10 mg/kg, po measured after 3 hrs for 1 hr; assay type: organism-based; design: dose 10 mg/kg, route oral; details: in vivo
Procedure, shortened: (§3)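 Rats not habituated to the test environment, dosed orally at 3, 10 and 30 mg/kg. Spontaneous locomotor activity recorded after dosing: horizontal activity as movement time, plus vertical activity (rearing). Test run to exclude sedation.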

[25] = Tmax in rat at 1 mg/kg, iv; assay type: ADME, organism-based; design: dose 1 mg/kg, route intravenous; details: in vivo
Procedure, shortened: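 Rat pharmacokinetics: compounds given iv (1 or 3 mg/kg) and po (5 or 10 mg/kg) in 2% Vitamin E TPGS (tocopheryl polyethylene glycol 1000 succinate). Plasma sampled over 24 h for Cmax, Tmax, AUC0–24 h, T1/2, clearance, Vss and oral bioavailability. Brain to plasma ratio also measured.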

[26] = target: Epidermal growth factor receptor (Homo sapiens) (UniProt P00533); assay: Inhibition of EGFR receptor at 4 uM; procedure, shortened: as §1
Epidermal growth factor receptor (Homo sapiens), sequence (P00533 whole entry): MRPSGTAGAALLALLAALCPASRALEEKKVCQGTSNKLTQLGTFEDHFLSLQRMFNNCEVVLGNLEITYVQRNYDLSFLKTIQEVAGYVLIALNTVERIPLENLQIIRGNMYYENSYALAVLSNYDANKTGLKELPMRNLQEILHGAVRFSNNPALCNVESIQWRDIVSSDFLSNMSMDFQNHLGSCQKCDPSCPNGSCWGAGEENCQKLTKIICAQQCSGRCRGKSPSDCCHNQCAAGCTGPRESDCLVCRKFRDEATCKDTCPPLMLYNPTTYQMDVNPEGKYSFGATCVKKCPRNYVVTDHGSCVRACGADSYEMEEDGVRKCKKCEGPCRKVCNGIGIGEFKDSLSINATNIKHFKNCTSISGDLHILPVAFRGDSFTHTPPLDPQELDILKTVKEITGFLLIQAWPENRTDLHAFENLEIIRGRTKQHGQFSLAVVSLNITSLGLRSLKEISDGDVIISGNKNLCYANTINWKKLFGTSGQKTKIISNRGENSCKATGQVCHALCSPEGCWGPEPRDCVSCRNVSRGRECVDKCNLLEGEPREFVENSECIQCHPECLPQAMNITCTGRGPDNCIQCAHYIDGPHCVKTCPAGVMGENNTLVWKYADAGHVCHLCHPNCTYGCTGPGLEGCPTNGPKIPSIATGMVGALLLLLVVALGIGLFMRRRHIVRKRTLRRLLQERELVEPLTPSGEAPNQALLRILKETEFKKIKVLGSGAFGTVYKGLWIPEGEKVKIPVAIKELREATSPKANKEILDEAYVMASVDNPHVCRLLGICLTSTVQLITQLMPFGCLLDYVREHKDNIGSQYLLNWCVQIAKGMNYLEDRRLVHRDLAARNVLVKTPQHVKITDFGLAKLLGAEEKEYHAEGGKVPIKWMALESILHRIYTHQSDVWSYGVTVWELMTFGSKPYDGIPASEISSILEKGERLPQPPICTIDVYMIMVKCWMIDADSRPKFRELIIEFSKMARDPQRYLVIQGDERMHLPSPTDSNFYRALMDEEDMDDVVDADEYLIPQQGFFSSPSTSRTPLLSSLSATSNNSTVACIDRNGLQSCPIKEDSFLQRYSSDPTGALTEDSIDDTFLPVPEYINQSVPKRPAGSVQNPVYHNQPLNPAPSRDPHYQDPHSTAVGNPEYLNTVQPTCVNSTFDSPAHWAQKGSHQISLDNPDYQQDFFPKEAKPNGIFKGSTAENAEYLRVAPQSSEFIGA

Rattus norvegicus [27] = assay: Toxicity in Sprague-Dawley rat assessed as effect on horizontal movement at 30 mg/kg, po measured after 3 hrs for 1 hr; assay type: organism-based; design: dose 30 mg/kg, route oral; details: in vivo; procedure, shortened: as §3
[28] = target: Adenosine receptor A3 (Homo sapiens) (UniProt P0DMS8); assay: Inhibition of adenosine A3 receptor at 4 uM; procedure, shortened: as §2
[29] = Inhibition of L-type calcium channel at 4 uM; procedure, shortened: as §1
[30] = Inhibition of phosphodiesterase 4 at 4 uM; procedure, shortened: as §2
Rattus norvegicus [31] = organism: Rattus norvegicus; assay: Metabolic stability in rat assessed as demethylation of one or both methoxy group; assay type: ADME, organism-based; details: in vivo
Rattus norvegicus [32] = assay: Toxicity in Sprague-Dawley rat assessed as effect on vertical activity at 3 mg/kg, po measured after 3 hrs for 1 hr; assay type: organism-based; design: dose 3 mg/kg, route oral; details: in vivo; procedure, shortened: as §3
[33] = Inhibition of Sigma opiate receptor at 4 uM; procedure, shortened: as §2
[34] = Inhibition of phosphodiesterase 3 at 4 uM; procedure, shortened: as §2
[35] = target: Oxytocin receptor (Homo sapiens) (UniProt P30559); assay: Inhibition of Oxytocin receptor at 4 uM; procedure, shortened: as §2
[36] = target: Glucocorticoid receptor (Homo sapiens) (UniProt P04150); assay: Inhibition of glucocorticoid receptor at 4 uM; procedure, shortened: as §2
Glucocorticoid receptor (Homo sapiens), sequence (P04150 whole entry): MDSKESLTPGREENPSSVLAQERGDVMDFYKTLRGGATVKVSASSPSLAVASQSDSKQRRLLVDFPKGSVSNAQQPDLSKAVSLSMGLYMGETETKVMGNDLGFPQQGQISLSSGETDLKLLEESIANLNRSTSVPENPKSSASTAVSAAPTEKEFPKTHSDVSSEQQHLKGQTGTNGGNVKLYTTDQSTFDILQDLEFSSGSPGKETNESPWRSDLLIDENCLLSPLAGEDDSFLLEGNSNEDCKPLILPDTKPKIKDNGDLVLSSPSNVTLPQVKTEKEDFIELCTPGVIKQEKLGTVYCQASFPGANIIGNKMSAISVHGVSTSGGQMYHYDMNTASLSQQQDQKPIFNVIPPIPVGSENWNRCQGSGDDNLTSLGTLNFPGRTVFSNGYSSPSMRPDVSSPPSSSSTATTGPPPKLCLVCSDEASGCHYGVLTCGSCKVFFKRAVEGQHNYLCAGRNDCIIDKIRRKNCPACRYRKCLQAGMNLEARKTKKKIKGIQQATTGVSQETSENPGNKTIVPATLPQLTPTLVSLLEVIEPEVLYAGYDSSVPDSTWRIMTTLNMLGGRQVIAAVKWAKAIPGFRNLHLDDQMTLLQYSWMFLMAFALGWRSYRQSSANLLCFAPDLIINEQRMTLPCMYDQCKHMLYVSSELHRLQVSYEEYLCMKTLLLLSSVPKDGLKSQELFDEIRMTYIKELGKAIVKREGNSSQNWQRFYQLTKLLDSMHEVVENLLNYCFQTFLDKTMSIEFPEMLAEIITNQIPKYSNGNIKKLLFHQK

Rattus norvegicus [37] = assay: AUC (0 to 24 hrs) in rat at 10 mg/kg, po; assay type: ADME, organism-based, Plasma; design: time < 24 hr, dose 10 mg/kg, route oral; details: in vivo
[38] = Inhibition of Choline transporter at 4 uM; procedure, shortened: as §1
Rattus norvegicus [39] = organism: Rattus norvegicus; assay: Metabolic stability in rat assessed as […] of isopentyl group; assay type: ADME, organism-based; details: in vivo
[40] = target: Sodium- and chloride-dependent betaine transporter (Homo sapiens) (UniProt P48065); assay: Inhibition of GABA transporter at 4 uM; procedure, shortened: as §1
Sodium- and chloride-dependent betaine transporter (Homo sapiens), sequence (P48065 whole entry): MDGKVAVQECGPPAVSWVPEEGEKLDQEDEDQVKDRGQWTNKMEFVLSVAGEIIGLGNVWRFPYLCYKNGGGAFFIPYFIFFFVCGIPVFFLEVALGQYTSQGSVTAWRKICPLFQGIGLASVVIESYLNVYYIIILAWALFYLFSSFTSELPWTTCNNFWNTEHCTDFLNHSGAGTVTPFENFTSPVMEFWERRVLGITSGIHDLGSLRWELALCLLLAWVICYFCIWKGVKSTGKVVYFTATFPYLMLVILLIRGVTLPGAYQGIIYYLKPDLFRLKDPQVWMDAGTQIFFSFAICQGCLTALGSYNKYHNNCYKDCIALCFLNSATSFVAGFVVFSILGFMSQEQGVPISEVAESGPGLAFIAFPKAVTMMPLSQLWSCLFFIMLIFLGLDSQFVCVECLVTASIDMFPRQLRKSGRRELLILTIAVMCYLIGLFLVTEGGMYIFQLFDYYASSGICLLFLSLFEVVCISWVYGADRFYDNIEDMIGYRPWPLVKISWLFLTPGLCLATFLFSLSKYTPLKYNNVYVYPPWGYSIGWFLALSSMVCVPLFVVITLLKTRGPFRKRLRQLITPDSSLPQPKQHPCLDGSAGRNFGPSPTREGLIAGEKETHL

[41] = Inhibition of GABA-A at 4 uM; procedure, shortened: as §1
[42] = target: T1, Corticotropin-releasing factor receptor 1; assay: Displacement of [125I]-sauvagine from human CRF-1 receptor expressed in human IMR-32 cells after 2 hrs by scintillation counting; assay type: cell-based
Procedure, shortened: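 Competition binding against 125I-sauvagine on membrane preparations from IMR-32 human neuroblastoma cells, which express CRF-1 endogenously. Modified from a published method.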

Rattus norvegicus [43] = assay: Antihyperlocomotion activity in Wistar rat assessed as decrease in CRF-induced hyperlocomotion at 10 mg/kg, po administered 3 hrs before CRF challenge measured after 1 hr; assay type: functional, organism-based; design: dose 10 mg/kg
Procedure, shortened: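 Rats received 0.3 μg CRF intracerebroventricularly, with oral pretreatment 3 h before in vehicle TPGS. Readout was movement time (locomotor activity), compared against TPGS/CRF controls.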

[44] = Inhibition of Neurotensin receptor at 4 uM; procedure, shortened: as §2

For `CCC(CC)Nc1nc(C)c(-c2ccc(OC(F)(F)F)cc2OC)nc1OC`, which inhibition [1] is on record?
The inhibition was > 16%.

What about the inhibition [2] of the same molecule?
The inhibition was > 16%.

And the inhibition [3]?
Its inhibition is > 16%.

What about the inhibition [4] of the same molecule?
Its inhibition is > 16%.

What about the inhibition [5] of the same molecule?
Its inhibition is > 16%.

What about the inhibition [6] of the same molecule?
The inhibition was > 16%.

And the inhibition [7]?
The inhibition was > 16%.

What about the fraction unbound [8] of the same molecule?
The fraction unbound was 0.008.

What about the inhibition [9] of the same molecule?
The inhibition was > 16%.

What about the inhibition [10] of the same molecule?
The inhibition was > 16%.

What about the inhibition [11] of the same molecule?
Its inhibition is > 16%.

What about the inhibition [12] of the same molecule?
The inhibition was > 16%.

And the inhibition [13]?
Its inhibition is > 16%.

And the inhibition [14]?
Its inhibition is > 16%.

What about the inhibition [15] of the same molecule?
The inhibition was > 16%.

What about the inhibition [16] of the same molecule?
Its inhibition is > 16%.

What about the inhibition [17] of the same molecule?
The inhibition was > 16%.

And the inhibition [18]?
The inhibition was > 16%.

And the inhibition [19]?
The inhibition was > 16%.

And the inhibition [20]?
The inhibition was > 16%.

And the inhibition [21]?
Its inhibition is > 16%.

What about the IC50 [22] of the same molecule?
Its IC50 is 93 nM.

What about the inhibition [23] of the same molecule?
The inhibition was > 16%.

What about the Activity (Rattus norvegicus [24]) of the same molecule?
The Activity was “Non-toxic”.

What about the Tmax [25] of the same molecule?
Its Tmax is 4 h.

What about the inhibition [26] of the same molecule?
Its inhibition is > 16%.

What about the Activity (Rattus norvegicus [27]) of the same molecule?
The Activity was “Non-toxic”.

And the inhibition [28]?
Its inhibition is > 16%.

What about the inhibition [29] of the same molecule?
Its inhibition is > 16%.

What about the inhibition [30] of the same molecule?
Its inhibition is > 16%.

And the Stability (Rattus norvegicus [31])?
Its Stability is “Unstable”.

And the Activity (Rattus norvegicus [32])?
Its Activity is “Non-toxic”.

And the inhibition [33]?
Its inhibition is > 16%.

What about the inhibition [34] of the same molecule?
The inhibition was > 16%.

And the inhibition [35]?
The inhibition was > 16%.

What about the inhibition [36] of the same molecule?
The inhibition was > 16%.

And the AUC (Rattus norvegicus [37])?
Its AUC is 4499 ng·h/mL.

What about the inhibition [38] of the same molecule?
Its inhibition is > 16%.

And the Stability (Rattus norvegicus [39])?
The Stability was “Unstable”.

And the inhibition [40]?
The inhibition was > 16%.

What about the inhibition [41] of the same molecule?
The inhibition was > 16%.

And the Ki [42]?
Its Ki is 1 nM.

What about the Activity (Rattus norvegicus [43]) of the same molecule?
The Activity was “Active”.

What about the inhibition [44] of the same molecule?
Its inhibition is > 16%.
